MPTP block: mitochondrial permeability transition pore inhibitors, primary screen, biochemical, isolated mouse mitochondria, absorbance. inhibition, % at 10 µM. AID 602449, 2012. Ca2+ swelling absorbance, 30 min. 1.4% of 360,000 active;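 active = inhibition of 50% or more, scaled per plate between neutral and stimulator controls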;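 also: 0% = DMSO wells given calcium and 100% = 1 mM EGTA wells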
MC4R antag cAMP: MC4R antagonists of cAMP signaling, primary screen, cell-based, TR-FRET, antagonist arm of biased-ligand search | inhibition, % at 6.5 µM | Melanocortin receptor 4 (Homo sapiens), P32245 | MC4R-expressing cells, MTII-stimulated cAMP, LANCE TR-FRET | 0.48% of 360,000 active;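 active = inhibition above its plate's cutoff, the mean of tested wells on that plate plus 3 SD, cut at about 29% in these data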;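 also: 0% = Melanotan II alone and 100% = Melanotan II plus saturating MCL0020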
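Assay system: human MC4R-expressing U2OS cells; reagent: Melanotan II stimulation of cells; dosing: 6.5 µM single dose; timing: compound 30 min, challenge 1 h, detection 1 h; signal: TR-FRET cAMP assay; replicates: one well per compound, no replicates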
ATG4B inh: ATG4B protease inhibitors, primary screen, biochemical, fluorescence, uHTS. inhibition, % at 8.33 µM. Cysteine protease ATG4B (Homo sapiens), Q9Y4P1. 0.51% of 340,000 active. ATG4B cleavage of LC3-PLA2, NBD-HPC fluorescence, 1 h. AID 504462, 2011; in the data active = inhibition above about 40%
SMARCA2 act: SMARCA2 (BRM) function activators, primary screen, cell-based, luminescence, high throughput | 1% of 370,000 active | AID 652017, 2013 | activation, % at 9.1 µM | MG213 cells, MMTV-luciferase reporter, dexamethasone, overnight; in the data active = activation above about 7.8%;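 also: 0% = vehicle wells and 100% = reference activator wells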
MC4R ag barr: MC4R agonists recruiting beta-arrestin, primary screen, cell-based, luminescence, agonist arm of biased-ligand search; AID 540308, 2011; 0.98% of 360,000 active; U2OS MC4R beta-arrestin complementation; percent of melanotan II response, DMSO zero; activation, % at 8.9 µM;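 active = activation above a per-plate cutoff, the mean activation of sample wells on that plate plus 3 SD, cut at about 8% in these data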
MC4R barr conf: MC4R beta-arrestin agonists, retest, confirmation, cell-based, luminescence, U2OS; shares compounds with MC4R ag barr; U2OS MC4R beta-arrestin recruitment; scaled DMSO 0%, Melanotan II 100%; activation, % at 8.9 µM; 31% of 2,400 active; AID 602192, 2012;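 active = mean activation across replicates above the hit cutoff set in the earlier primary screen, cut at about 8% in these data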
MOR-DOR barr ag: agonists of MOR-DOR heterodimerization, counter-screen for MC4R biased agonist project, cell-based, luminescence; shares compounds with MC4R ag barr; U2OS PathHunter beta-arrestin, beta-gal luminescence; percent of deltorphin B response, DMSO zero; activation, % at 9.2 µM; 5.8% of 2,400 active;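 active = mean activation across replicates exceeds the hit threshold derived in the earlier primary screen, cut at about 18% in these data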;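 also: 100% = deltorphin B at 0.9 µM final and 0% = DMSO alone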
Target sequence (P35372 whole entry, looked up): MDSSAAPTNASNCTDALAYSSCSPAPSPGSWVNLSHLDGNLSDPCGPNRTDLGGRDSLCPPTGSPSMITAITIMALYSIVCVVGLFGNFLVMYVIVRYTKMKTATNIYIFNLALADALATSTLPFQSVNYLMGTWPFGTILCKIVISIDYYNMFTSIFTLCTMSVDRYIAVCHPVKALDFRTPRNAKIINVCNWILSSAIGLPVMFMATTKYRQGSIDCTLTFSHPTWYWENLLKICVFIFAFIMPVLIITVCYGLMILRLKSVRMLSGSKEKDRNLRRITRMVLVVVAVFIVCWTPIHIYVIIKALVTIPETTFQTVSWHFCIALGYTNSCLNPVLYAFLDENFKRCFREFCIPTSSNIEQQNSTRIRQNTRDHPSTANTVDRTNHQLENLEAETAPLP
Target sequence (P41143 whole entry, looked up): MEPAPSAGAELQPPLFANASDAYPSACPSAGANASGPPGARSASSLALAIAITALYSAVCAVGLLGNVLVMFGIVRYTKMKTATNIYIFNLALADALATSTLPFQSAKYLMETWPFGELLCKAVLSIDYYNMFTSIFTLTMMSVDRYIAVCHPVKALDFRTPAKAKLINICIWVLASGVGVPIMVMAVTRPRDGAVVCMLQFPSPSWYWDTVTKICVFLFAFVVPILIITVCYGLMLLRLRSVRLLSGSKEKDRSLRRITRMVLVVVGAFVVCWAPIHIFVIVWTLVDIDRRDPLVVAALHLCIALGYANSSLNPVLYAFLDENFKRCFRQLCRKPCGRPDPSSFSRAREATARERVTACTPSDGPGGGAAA
Rh123 counter: fluorescence retest of MPTP screen hits in isolated mitochondria, single concentration; AID 624504, 2012; 78% of 5,000 active; shares compounds with MPTP block; membrane potential, Rhodamine 123 fluorescence; inhibition, % at 10 µM; in the data active = inhibition above about 22%;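 also: 0% = DMSO vehicle and 100% = positive control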
MPTP abs DR: mitochondrial permeability transition pore inhibitors, dose response, biochemical, absorbance, uHTS hits | IC50, µM | shares compounds with MPTP block | isolated mitochondria swelling | AID 651561, 2012 | 58% of 780 active; in the data active = IC50 below about 20 µM
MPTP counter DR: fluorescent counter-screen in isolated mitochondria, dose response, counter-screen for MPTP inhibitor project, biochemical, fluorescence, uHTS hits | shares compounds with MPTP block | isolated mitochondria counterscreen, fluorescence read-out | IC50, µM | 49% of 780 active | AID 651564, 2012; in the data active = IC50 below about 80 µM
SMARCA2 conf: SMARCA2 (BRM) function activators, confirmation, cell-based, luminescence, triplicate | shares compounds with SMARCA2 act | MG213 cells, MMTV-luciferase with dexamethasone, overnight; MG213 cells expressing E1A, Rb sequestered; DMSO wells 0%, reference activator 100% | activation, % at 9.1 µM | 30% of 3,500 active | AID 652260, 2013;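 active = activation above its plate's cutoff, the mean activation of tested wells plus 3 SD, cut at about 7.9% in these data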
GAL4-VP16 Luc: GAL4-VP16 luciferase reporter activation, counter-screen for SMARCA2 (BRM) activator project, cell-based, pG5luc, luminescence, high throughput | 41% of 3,500 active | AID 686939, 2013 | activation, % at 9.1 µM | shares compounds with SMARCA2 act | HEK293 GAL4-VP16 pG5luc reporter; scaled: DMSO wells 0%, SAHA wells 100%;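 active = activation above the solvent-only control well mean plus 3 SD, averaged across control plates, cut at about 5.2% in these data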
The depositor's hits bear a star; i = inactive; · = no result given; ! = a repeat was not active. This is a sample that favours compounds with a hit; in the whole collection about 4.1% have one here.

SMILES	MPTP block	MC4R antag cAMP	ATG4B inh	SMARCA2 act	MC4R ag barr	MC4R barr conf	MOR-DOR barr ag	Rh123 counter	others
C#CCn1c2ccccc2c2nc3ccccc3nc21	0.6	-1.6	9.2	9.3*	10.7*	-0.3	4.9	·	SMARCA2 conf=5.4;GAL4-VP16 Luc=3.3
CC(C)(C)c1ccc(-c2cc(-c3ccccc3O)[nH]n2)cc1	2.2	-6.6	4.3	-4.9	1.2	·	·	·
O=C(NNC(=S)Nc1cccc2ccccc12)c1cccc(Br)c1	68.3*	-7.1	25.6	-1.0	-2.5	·	·	86.9*
Cc1cc2oc(=O)cc(COC(=O)c3n[nH]c4ccccc34)c2cc1C	-1.3	-2.1	2.5	3.0	1.5	·	·	·
CN1CCN(Cc2nc3ccccc3c(=O)n2Cc2nc(-c3ccc4ccccc4c3)cs2)CC1	-0.4	1.4	0.8	8.2*!	9.7*!	12.9*	12.4	·	SMARCA2 conf=20.9*;GAL4-VP16 Luc=0.2
CC(=O)Nc1cc(-c2cccc(C(=O)NCCN(C)C)c2)cn2c(-c3cccc(C(F)(F)F)c3)cnc12	-2.3	-0.1	·	21.9*	41.6*	22.7*	8.1	·	SMARCA2 conf=-15.3;GAL4-VP16 Luc=2.4
Cc1nc(N2CCN(S(=O)(=O)c3ccc(F)cc3)CC2)c2c(C)c(C)sc2n1	0.5	0.3	7.6	1.6	2.0	·	·	·
O=C(NNc1nc2ccccc2s1)Nc1ccc(Cl)c(Cl)c1	73.5*	19.5	-2.1	-3.8	16.1*	9.2*	9.6	75.2*
COc1ccc(OC)c2[nH]c(=O)c(CCNC(C)=O)cc12	-0.5	16.3	3.3	-1.0	2.5	·	·	·
COc1ccc(CN2C[C@H](COCc3ccccc3)Oc3cccc(Oc4ccc(C(C)C)cc4)c3S2(=O)=O)cc1	·	·	·	2.9	·	·	·	·
COC(=O)[C@H](Cc1ccccc1)N1CC=CS1(=O)=O	·	·	·	7.0	·	·	·	·
COc1ccc(-c2cnc3c(NC=O)cc(-c4cc(OC)c(OC)c(OC)c4)cn23)cc1OC	0.6	-40.1	·	15.3*	29.5*	13.4*	3.7	·	SMARCA2 conf=23.9*;GAL4-VP16 Luc=9.4*
CC[C@@H](CCCCCCCn1ccc2ccccc21)CCC(=O)N(c1ccccc1)c1ccccc1	·	·	·	-2.3	·	·	·	·
CCC(C)N(C(=O)c1oc(=O)c2ccccc2c1-c1ccc(C)cc1)C(C)CC (centres undefined)	·	·	·	-6.0	·	·	·	·
CS(=O)(=O)c1ccc2nc(NC(=O)c3ccccc3Cl)sc2c1	2.9	9.0	-0.2	6.3	-0.1	·	·	·
COC(=O)[C@]12C[C@H](CC(=O)NCCc3ccccc3OC)C(=O)N(Cc3ccc(Cl)cc3Cl)C1=C[C@H](C(C)C)O[C@@H]2C1CC1	·	·	·	-2.6	·	·	·	·
COc1ccc(C(=O)OCCCN(C)C2CN(Cc3cn(Cc4ccccc4C(F)(F)F)nn3)S(=O)(=O)C2)cc1OC (centres undefined)	·	·	·	0.5	·	·	·	·
N/C(=N\N=C/c1ccc(Br)cc1)N/N=C\c1ccc(Br)cc1	58.7*	2.9	-0.7	-0.4	7.4	·	·	-6.2	MPTP abs DR=i;MPTP counter DR=37.4*
Cc1cc2oc3ccc(NCCCn4ccnc4)cc3c(=O)c2cc1C	57.5*	-6.4	4.7	5.3	11.1*	1.4	11.6	-2.0
FC(F)Oc1ccc(NC(=S)NNc2ccnc3cc(Cl)ccc23)cc1	101.0*	11.5	4.2	-0.4	1.2	·	·	65.0*
CCN1CCN(Cc2ccc(NC(=O)c3cc(NC(=O)C(=O)c4c[nH]c5ccccc45)cc(OC)c3)cc2C(F)(F)F)CC1	-0.7	3.4	15.5	10.4*	23.7*	22.1*	9.2	·	SMARCA2 conf=-14.9;GAL4-VP16 Luc=2.6
Nc1ccccc1-c1nnc(-c2ccc(-c3ccccc3)cc2)o1	2.7	-1.5	-3.5	9.2*	12.1*	6.7	1.2	·	SMARCA2 conf=13.9*;GAL4-VP16 Luc=11.1*
Cc1ccc(Oc2cc([N+](=O)[O-])cc3c2C(=O)Nc2ccccc2O3)cc1	56.2*	6.5	2.6	-4.1	13.7*	1.9	7.7	28.6*
NS(=O)(=O)c1ccc(NC(=S)NC(=O)c2cccs2)cc1	1.4	-1.9	-6.9	3.2	-1.0	·	·	·
COC(=O)C[C@@H]1CC[C@H](NC(=O)Nc2ccc(OC)cc2)[C@@H](CO)O1	-1.5	·	·	-3.7	·	·	·	·
SMILES	MPTP block	MC4R antag cAMP	ATG4B inh	SMARCA2 act	MC4R ag barr	MC4R barr conf	MOR-DOR barr ag	Rh123 counter	others
CSc1ncc(Cl)c(C(=O)C(C#N)c2nc3c(C)cc(C)cc3c(=O)[nH]2)n1 (centres undefined)	91.1*	2.5	10.9	-1.6	-0.2	·	·	72.6*
Cc1cc(C)cc(NC(=O)CCc2nc3sc4c(c3c(=O)[nH]2)CCCC4)c1	1.7	9.9	0.7	24.2*	12.7*	5.4	2.5	·	SMARCA2 conf=28.0*;GAL4-VP16 Luc=1.1
O=C(Nc1ccccc1)c1cc([N+](=O)[O-])ccc1NC1CCCCC1	51.1*	11.2	-2.0	-5.1	-2.5	·	·	-0.8	MPTP counter DR=>80
COc1ccccc1CNc1nc(NCCOc2ccccc2Cl)c2sccc2n1	50.5*	2.6	·	-10.1	-1.7	·	·	91.8*
C#CCN(Cc1ccco1)C(=O)c1nnc2c3cc(OC)ccc3n(S(=O)(=O)c3ccc(OC)cc3)c2n1	·	·	·	-2.2	·	·	·	·
CCN(CC)C(=O)CN1C(=O)C2CCCCN2C(=O)c2ccccc21 (centres undefined)	·	·	·	-5.0	·	·	·	·
COC(=O)[C@]12C[C@H](CC(=O)NCc3cccc(C(F)(F)F)c3)C(=O)N(Cc3ccco3)C1=C[C@H](C1CCCC1)O[C@@H]2C	·	·	·	-3.3	·	·	·	·
COc1ccc(-c2cnc3c(NC=O)cc(-c4ccccc4)cn23)cc1OC	-0.6	-34.9	·	13.7*	26.9*	7.5	4.7	·	SMARCA2 conf=10.1*;GAL4-VP16 Luc=6.1*

Screening data: PubChem BioAssay, several laboratories
